Target: Human immunodeficiency virus type 1 protease (Human immunodeficiency virus 1, UniProt Q72874)
Test: Inhibition of HIV protease, measured by assaying the cleavage of a fluorescent peptide substrate using HPLC
In short: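 HIV-1 protease activity followed as cleavage of a fluorescent peptide substrate, with products resolved and quantified by HPLC; Ki values reported.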

With `CCCC(N=O)c1cccc(CN2C(=O)N(Cc3cccc(C(CCC)N=O)c3)[C@H](Cc3ccccc3)[C@H](O)[C@@H](O)[C@H]2Cc2ccccc2)c1` (some centres not stated) the Ki was 0.031 nM.
Work on `CCC(N=O)c1cccc(CN2C(=O)N(Cc3cccc(C(CC)N=O)c3)[C@H](Cc3ccccc3)[C@H](O)[C@@H](O)[C@H]2Cc2ccccc2)c1` (stereo partly drawn) [(4R,5S,6S,7R)-4,7-dibenzyl-5,6-dihydroxy-1,3-bis({3-[1-(hydroxyimino)propyl]phenyl}methyl)-1,3-diazepan-2-one] yielded a Ki of 0.031 nM.

— BindingDB's records for doi:10.1021/jm9704199 (Dupont Pharmaceuticals, 1998)
